Only some compounds are listed: those with a hit (about 2.8% of all), similar ones and a draw of the others.
NPY1 pot ag: potentiators or agonists of human neuropeptide Y receptor Y1. P25929. NPY-Y1 expressing cells, potentiator/agonist activation. activation, % at 3.6 µM. actives 0.37% (n = 220,000). AID 1304; in the data active = activation above about 33%, passing the limit was not always enough;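 also: cells stimulated with NPY at EC10 then isoproterenol at EC100; 0% = low agonist plus stimulus and 100% = saturating agonist plus stimulus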
NPY Y2 blocker: NPY-Y2 (human) receptor antagonism; NPY-Y2 expressing cells, antagonist mode; inhibition, % at 2.7 µM; AID 793; actives 0.99% (n = 140,000); P49146; in the data active = inhibition above about 17%;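 also: 0% = vehicle with agonist challenge and 100% = reference antagonist with challenge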
NPY-Y1 antag: NPY-Y1 (human) receptor antagonism | inhibition, % at 3.6 µM | actives 1% (n = 200,000) | P25929 | HEK293-CNG Y1 cells, membrane potential fluorescence; NPY at EC95, then isoproterenol;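 active = inhibition above the campaign mean inhibition of all tested compounds plus 3 SD, cut at about 20% in these data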;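 also: 0% = DMSO wells given NPY plus isoproterenol and 100% = isoproterenol alone without NPY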
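Test system – HEK293 Y1/CNG channel cell line · Also added – NPY agonist 25 nM, then isoproterenol 1 µM plus Ro 20-1724 25 µM · Compound dosing – one concentration, 3.6 µM, in 0.4% DMSO · Schedule – compound incubation 1 h at room temperature, readout 45 min post-stimulation · Technique – fluorescence, membrane potential probe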
NPY-Y2 PAM-ag: human NPY-Y2 potentiation or agonism, primary screen. P49146. cells expressing NPY-Y2, potentiator/agonist read-out. activation, % at 3.6 µM. actives 0.45% (n = 220,000); in the data active = activation above about 27%;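 also: cells stimulated with NPY near EC25 plus isoproterenol at EC100; 0% = vehicle plus submaximal agonist and 100% = vehicle plus saturating agonist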
Measles CPE: protection of cells from measles virus; actives 1.5% (n = 140,000); Measles virus-infected cells, CPE protection, absorbance; protection (pct of control), % at 4 µM; in the data active = protection mostly above about 24%, no sharp cut-off; inactive = mostly below about 26%
Rad51 HR inh: blocks human Rad51 in homologous recombination; Q06609; hRad51 DNA strand exchange, fluorescence dequenching; inhibition, % at 10 µM; actives 0.085% (n = 200,000); AID 1385;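 active = inhibition above 40% at the single screening dose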;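 also: 0% = DMSO control wells and 100% = blanks with heterologous ssDNA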
Target sequence (Q06609 whole entry, looked up): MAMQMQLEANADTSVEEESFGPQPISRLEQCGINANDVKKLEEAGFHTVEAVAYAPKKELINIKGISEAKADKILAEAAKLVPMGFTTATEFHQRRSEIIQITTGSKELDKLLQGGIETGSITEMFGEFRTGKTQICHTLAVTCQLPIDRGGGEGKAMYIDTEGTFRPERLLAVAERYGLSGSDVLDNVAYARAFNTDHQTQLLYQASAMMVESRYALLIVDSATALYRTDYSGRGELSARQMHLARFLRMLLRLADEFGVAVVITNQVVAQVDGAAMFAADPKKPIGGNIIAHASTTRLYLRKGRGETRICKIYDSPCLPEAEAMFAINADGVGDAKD
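Read-out basis: percent inhibition relative to plate controls and blanks / Assay system: human Rad51 nucleoprotein filaments preassembled on unlabelled ssDNA / Timing: filaments 15 min 37 °C, then compound 30 min / Control set: per-plate controls and blanks / Technique: fluorescence dequenching at 485/520 nm / Compound: 10 µM final, single point / Also added: Fluorescein- and BHQ1-tagged 47-mer duplex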
Numbers without * were called inactive; / = no result given.

SMILES | NPY1 pot ag | NPY Y2 blocker | NPY-Y1 antag | NPY-Y2 PAM-ag | Measles CPE | Rad51 HR inh
CS(=O)(=O)c1nc2c(cc1C#N)CCCC2 | -1 | / | -3 | -2 | / | 6
O=C(NCC(=O)N1CC(O)CC1C(=O)N1CC(O)CC1C(=O)OCc1ccccc1)OCc1ccccc1 (centres undefined) | 3 | / | 0 | 1 | / | 5
CC(C)c1nnc(SCC(=O)N2CCc3ccccc32)n1C | -14 | 2 | 0 | -14 | 29* | -8
O=CNc1ccc(S(=O)(=O)NCc2ccccc2)cc1 | 12 | 2 | 1 | 11 | 6 | -2
CC(C)Oc1ccc(CCNC(=O)CC2C(=O)NCCN2C)cc1 (centres undefined) | 14 | / | / | -17 | / | -1
CC(C)(C)N=C1SCC(C)(/C=N/O)S1 (centres undefined) | 5 | -1 | 0 | -8 | 55* | 1
Cc1cc(F)ccc1NCC(=O)Nc1ccccc1Br | -20 | 2 | -1 | 2 | 50* | 10
CC(CCc1ccccc1)NC(=O)/C=C/c1ccccc1 (centres undefined) | -22 | 13 | 16 | -8 | 5 | -5
CS(=O)(=O)Nc1ccc2c(c1)C(=O)OC2 | -19 | 1 | -5 | 4 | 53* | 5
CCOc1ccccc1C(=O)Nc1nnc(COC)s1 | -1 | -1 | 8 | 1 | 37 | -6
N#CCCN1CCN(S(=O)(=O)c2ccc(S(=O)(=O)NC3CCCC3)cc2)CC1 | 15 | 1 | 3 | -4 | 40* | -6
COc1ccc(N2CCc3c(C)nc4c(OC)cc(OC)cc4c32)c(OC)c1 | -15 | 25* | 44* | -10 | 26 | /
Cc1ccc(C(=O)c2cc([N+](=O)[O-])ccc2N2CCCCC2)c(C)c1 | -28 | 22* | 30* | -20 | 1 | /
O=C(O)c1cn(C2CCCCC2)c2ccccc2c1=O | 1 | / | / | -8 | / | 8
Cc1ccc2nc(-c3ccc(NC(=S)NC(=O)C(C)C)cc3)sc2c1 | 51* | -1 | -1 | 13 | 12 | -5
CCCCCCCCCCCC(=O)NC(C(=O)OCC)C(O)c1cccc([N+](=O)[O-])c1 (centres undefined) | 4 | 1 | 1 | 5 | 18 | 3
O=C(NCc1ccccn1)c1cc(-c2ccc(-c3ccccc3)cc2)nc2ccccc12 | -11 | 3 | 5 | -8 | 50* | -10
O=CN1CCN(C(C(=O)NC2CCCCC2)c2cc3c(cc2[N+](=O)[O-])OCO3)CC1 (centres undefined) | -12 | / | 1 | 8 | / | 1
CC(=O)NNC(=O)CCC(=O)Nc1ccccc1 | -1 | 3 | -1 | 0 | 6 | -1
COc1cc([N+](=O)[O-])cc(/C=N/NC(=O)C(C)Nc2ccccc2C)c1O (centres undefined) | 5 | 4 | 1 | -2 | 8 | 18
CC(C)(C)NCC(O)COc1cccc2c1C[C@H](O)[C@H](O)C2 (some centres undefined) | 118* | 2 | -10 | 102* | 54 | -7
CN(Cc1ccccc1)CC(O)COc1ccc(CNCCc2cccnc2)cc1 (centres undefined) | -8 | / | 14 | -7 | / | /
CC(C)[C@H](NC(=O)Nc1cccc(C(F)(F)F)c1)C(=O)O | -3 | 1 | 5 | 17 | 27* | -6
CC1=C(C(=O)c2ccccc2)C(c2ccc(OC(F)F)cc2)NC(=S)N1 (centres undefined) | 4 | / | -2 | -14 | / | 25
Cc1ccoc1C(=O)NCCNc1ccc(Cl)cc1[N+](=O)[O-] | -12 | 2 | 3 | 5 | 3 | -5
SMILES | NPY1 pot ag | NPY Y2 blocker | NPY-Y1 antag | NPY-Y2 PAM-ag | Measles CPE | Rad51 HR inh
O=C(Nc1ccc(Cl)cc1)c1cc(S(=O)(=O)N2CCOCC2)cs1 | 16 | -2 | 0 | -8 | 78* | -9
O=[N+]([O-])c1c(Nc2ccccc2)ccc2nonc12 | -5 | 4 | 4 | -10 | 28* | 2
CCCc1nnc(NC(=O)CCC(=O)N2CCN(CCn3c(C)ccc3C)CC2)s1 | -8 | 1 | -1 | -5 | 31* | 0
Cc1sc(N/N=C/c2cccnc2)nc1-c1ccccc1 | 20 | -4 | 0 | 5 | 83* | 1
O=C(Cc1ccc([N+](=O)[O-])cc1)N/N=C/c1ccc([N+](=O)[O-])o1 | 21 | / | -3 | 16 | / | 23
Cc1cc(OCC(F)(F)C(F)(F)C(F)(F)C(F)(F)C(F)(F)C(F)F)nc(N)n1 | 62* | 5 | 0 | 38* | 12 | 5
O=C(c1ccco1)N(CCCN1CCOCC1)c1nc(-c2ccc(Cl)cc2)cs1 | -44 | 30* | 41* | -23 | 6 | 4
COc1ccc(-c2cc(C(=O)Nc3ccc(O)cc3)c3ccccc3n2)cc1OC | -14 | / | / | -28 | / | -4
COc1ccc(-n2nnnc2/C=C\Nc2ccccc2C(=O)c2ccccc2)cc1 | -18 | 4 | 9 | -27 | 31* | 1
COc1ccc(CNC(=O)C2=C(C)C(=O)OC23CCC(C)CC3)cc1 (centres undefined) | -3 | -3 | 0 | -12 | 12 | -6
Cc1ccc(Cn2ccc(NC(=O)c3noc4c3CCCCC4)n2)cc1 | -18 | 10 | 3 | 6 | 62* | -1
O=C(Nc1ccccc1)Nc1cc(Cl)cc(Cl)c1 | 15 | -2 | -4 | -4 | 63* | 1
CC(=O)Nc1nonc1NC(=O)COc1ccccc1 | 13 | / | 9 | -11 | / | /
Cc1cccc(Sc2ccc([N+](=O)[O-])cc2[N+](=O)[O-])n1 | 25 | -1 | -2 | 6 | 39* | 3
O=C1C2C3c4ccccc4C(c4ccccc43)C2c2nc3ccccc3n21 (centres undefined) | -18 | 11 | 24* | -11 | 8 | -2
N/C(=N\OC(=O)Cc1ccccc1[N+](=O)[O-])c1cccnc1 | -6 | / | 5 | 6 | / | 6
Cc1nn(-c2ccccc2)c(C)c1NC(=O)COc1ccc(Br)cc1Cl | 5 | 4 | -1 | 0 | 17 | -4
Cc1ccc(NC(=O)CSc2nc3ccccc3c(=O)n2CCCN2CCCCC2)cc1C | -97 | 34* | 38* | -54 | 5 | -2
COC(=O)c1ccc(NC(=S)NC(=O)c2cc(-c3ccccc3)nc3ccccc23)cc1 | -120 | 23* | 41* | 4 | 6 | /
Cc1cc(N=Nc2ccccc2)c(NCC(O)C(O)C(O)CO)cc1C (centres undefined) | 73* | / | -16 | 57* | / | 9
O=C(O)CCC(=O)Nc1ccccc1C(=O)NCc1ccccc1 | -4 | -2 | -3 | -8 | 13 | 2
Cc1ccc(CNCC(O)(c2ccc(F)cc2)c2ccc(F)cc2)cc1 | -59 | 19* | 23* | -31 | 6 | -1

Source: PubChem (several laboratories)
